Blank lines part the entries; values can stand above or below the compound they belong to.
Legend:
[1] = target: Transient receptor potential cation channel subfamily V member 1 (Homo sapiens, UniProt Q8NER1); assay: Antagonist activity at human recombinant TRPV1 receptor expressed in human 1321 cells assessed as inhibition of capsaicin-induced in intracellular calcium levels by FLIPR assay; format: functional, cell-based
[2] = Ratio of drug level in brain to plasma in rat at 10 umol/kg, iv and po; format: ADME, organism-based; settings: read-out: BPR
[3] = Plasma clearance in rat at 10 umol/kg, iv and po; format: ADME, organism-based
Outline: (§1)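 Rat pharmacokinetics after 10 µmol/kg dosing, three animals per group for each of the iv and oral routes. Parameters reported are Vb (iv), CLp, t1/2 (iv), oral Cmax and oral bioavailability.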

[4] = Terminal phase volume of distribution […] in rat at 10 umol/kg, iv; format: ADME, organism-based; settings: in vivo, read-out: Vbeta; outline: as §1
[5] = Cmax in rat at 10 umol/kg, po; format: ADME, organism-based; set-up: dose 10 umol/kg, route oral; settings: in vivo; outline: as §1
[6] = Bioavailability in rat at 10 umol/kg, po; format: ADME, organism-based; settings: in vivo; outline: as §1
[7] = Half life in rat at 10 umol/kg, iv; format: ADME, organism-based; settings: in vivo; outline: as §1
Rattus norvegicus [8] = assay: Analgesic activity in po dosed rat osteoarthritis model; format: functional
[9] = target: T1, Transient receptor potential cation channel subfamily V member 3 (Homo sapiens, UniProt Q8NET8); assay: Antagonist activity at human TRPV3 receptor; format: functional
T1 sequence (Q8NET8 whole entry): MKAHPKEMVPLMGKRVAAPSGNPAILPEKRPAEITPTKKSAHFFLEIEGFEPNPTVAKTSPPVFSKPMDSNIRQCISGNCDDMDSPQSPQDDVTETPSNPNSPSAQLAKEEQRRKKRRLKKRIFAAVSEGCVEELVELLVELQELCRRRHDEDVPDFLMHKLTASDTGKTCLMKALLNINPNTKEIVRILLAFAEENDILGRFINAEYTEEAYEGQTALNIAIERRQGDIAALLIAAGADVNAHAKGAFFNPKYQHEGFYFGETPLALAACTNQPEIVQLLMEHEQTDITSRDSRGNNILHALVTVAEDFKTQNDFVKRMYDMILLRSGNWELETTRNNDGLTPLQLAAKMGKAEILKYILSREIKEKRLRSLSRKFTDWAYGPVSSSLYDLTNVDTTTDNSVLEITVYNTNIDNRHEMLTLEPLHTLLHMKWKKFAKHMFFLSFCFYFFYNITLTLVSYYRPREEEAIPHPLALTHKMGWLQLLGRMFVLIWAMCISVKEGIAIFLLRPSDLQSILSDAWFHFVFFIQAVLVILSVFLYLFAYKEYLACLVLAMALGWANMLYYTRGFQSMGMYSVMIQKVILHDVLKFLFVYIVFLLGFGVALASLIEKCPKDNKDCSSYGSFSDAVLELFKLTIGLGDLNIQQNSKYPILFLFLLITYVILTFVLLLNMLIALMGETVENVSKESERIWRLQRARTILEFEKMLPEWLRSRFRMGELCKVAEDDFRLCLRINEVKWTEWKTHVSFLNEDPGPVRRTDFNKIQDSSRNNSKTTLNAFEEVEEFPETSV

[10] = target: Voltage-gated inwardly rectifying potassium channel KCNH2 (Homo sapiens, UniProt Q12809); assay: Inhibition of human ERG
Sequence of Voltage-gated inwardly rectifying potassium channel KCNH2 (Q12809 whole entry): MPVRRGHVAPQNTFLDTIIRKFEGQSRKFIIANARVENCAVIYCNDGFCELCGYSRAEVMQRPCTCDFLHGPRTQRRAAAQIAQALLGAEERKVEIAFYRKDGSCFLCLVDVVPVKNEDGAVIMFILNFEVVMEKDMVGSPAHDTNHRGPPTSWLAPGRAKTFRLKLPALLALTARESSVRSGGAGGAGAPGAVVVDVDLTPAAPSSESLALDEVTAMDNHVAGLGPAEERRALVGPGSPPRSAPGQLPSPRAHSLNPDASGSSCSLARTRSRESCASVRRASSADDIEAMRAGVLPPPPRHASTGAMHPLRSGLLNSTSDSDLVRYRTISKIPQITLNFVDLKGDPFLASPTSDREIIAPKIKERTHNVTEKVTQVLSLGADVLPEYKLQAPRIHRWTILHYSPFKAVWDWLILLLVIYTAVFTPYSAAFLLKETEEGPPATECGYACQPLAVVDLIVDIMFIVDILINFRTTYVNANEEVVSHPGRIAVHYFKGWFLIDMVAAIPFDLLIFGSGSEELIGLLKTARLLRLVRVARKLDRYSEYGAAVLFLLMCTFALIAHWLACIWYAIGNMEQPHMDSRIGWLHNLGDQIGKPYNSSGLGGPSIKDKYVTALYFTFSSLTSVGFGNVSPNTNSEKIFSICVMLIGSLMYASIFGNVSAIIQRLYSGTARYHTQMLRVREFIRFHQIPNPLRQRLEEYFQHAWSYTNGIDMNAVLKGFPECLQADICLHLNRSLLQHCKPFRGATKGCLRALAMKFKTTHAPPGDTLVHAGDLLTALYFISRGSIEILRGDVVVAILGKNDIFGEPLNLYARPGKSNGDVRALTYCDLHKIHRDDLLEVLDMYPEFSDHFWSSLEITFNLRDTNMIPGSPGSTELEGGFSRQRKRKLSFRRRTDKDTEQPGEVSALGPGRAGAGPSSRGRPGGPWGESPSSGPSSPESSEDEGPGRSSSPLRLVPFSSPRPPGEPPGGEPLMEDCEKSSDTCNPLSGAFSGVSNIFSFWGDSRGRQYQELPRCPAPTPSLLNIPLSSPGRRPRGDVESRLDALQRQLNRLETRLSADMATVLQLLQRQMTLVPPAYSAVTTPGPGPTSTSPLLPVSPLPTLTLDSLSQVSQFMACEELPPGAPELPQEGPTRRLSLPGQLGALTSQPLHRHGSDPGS

[11] = target: Transient receptor potential cation channel subfamily V member 4 (Homo sapiens, UniProt Q9HBA0); assay: Antagonist activity at human TRPV4 receptor; format: functional
Sequence of Transient receptor potential cation channel subfamily V member 4 (Q9HBA0 whole entry): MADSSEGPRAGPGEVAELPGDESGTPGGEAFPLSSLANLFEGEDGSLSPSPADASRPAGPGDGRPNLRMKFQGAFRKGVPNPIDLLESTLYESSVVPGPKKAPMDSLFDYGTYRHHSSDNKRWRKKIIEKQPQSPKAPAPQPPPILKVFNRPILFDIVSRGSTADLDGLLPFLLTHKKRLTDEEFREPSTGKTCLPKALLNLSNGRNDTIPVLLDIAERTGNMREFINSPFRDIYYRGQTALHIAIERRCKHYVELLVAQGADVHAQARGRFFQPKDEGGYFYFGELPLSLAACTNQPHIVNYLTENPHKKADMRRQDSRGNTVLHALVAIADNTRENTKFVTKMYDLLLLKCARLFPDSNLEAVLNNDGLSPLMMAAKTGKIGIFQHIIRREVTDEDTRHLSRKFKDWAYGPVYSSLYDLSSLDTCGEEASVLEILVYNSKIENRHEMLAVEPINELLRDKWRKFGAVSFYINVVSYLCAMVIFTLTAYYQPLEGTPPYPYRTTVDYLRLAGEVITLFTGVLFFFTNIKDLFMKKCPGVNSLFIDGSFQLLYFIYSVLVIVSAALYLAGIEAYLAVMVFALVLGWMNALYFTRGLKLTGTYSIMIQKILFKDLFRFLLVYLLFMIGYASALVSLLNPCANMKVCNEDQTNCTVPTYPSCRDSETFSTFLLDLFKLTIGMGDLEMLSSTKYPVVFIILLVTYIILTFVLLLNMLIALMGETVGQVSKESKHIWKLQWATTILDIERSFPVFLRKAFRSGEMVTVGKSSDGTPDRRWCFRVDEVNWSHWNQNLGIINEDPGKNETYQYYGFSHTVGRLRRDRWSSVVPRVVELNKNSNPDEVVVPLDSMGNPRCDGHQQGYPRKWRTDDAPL

Rattus norvegicus [12] = assay: Analgesic activity against carrageenan-induced thermal hyperalgesia in Sprague-Dawley rat assessed as paw withdrawal latency at 10 umol/kg, po by hotbox assay; format: functional
[13] = target: T2, Transient receptor potential cation channel subfamily V member 2 (Rattus norvegicus, UniProt Q9WUD2); assay: Antagonist activity at rat TRPV2 receptor; format: functional
T2 sequence (Q9WUD2 whole entry): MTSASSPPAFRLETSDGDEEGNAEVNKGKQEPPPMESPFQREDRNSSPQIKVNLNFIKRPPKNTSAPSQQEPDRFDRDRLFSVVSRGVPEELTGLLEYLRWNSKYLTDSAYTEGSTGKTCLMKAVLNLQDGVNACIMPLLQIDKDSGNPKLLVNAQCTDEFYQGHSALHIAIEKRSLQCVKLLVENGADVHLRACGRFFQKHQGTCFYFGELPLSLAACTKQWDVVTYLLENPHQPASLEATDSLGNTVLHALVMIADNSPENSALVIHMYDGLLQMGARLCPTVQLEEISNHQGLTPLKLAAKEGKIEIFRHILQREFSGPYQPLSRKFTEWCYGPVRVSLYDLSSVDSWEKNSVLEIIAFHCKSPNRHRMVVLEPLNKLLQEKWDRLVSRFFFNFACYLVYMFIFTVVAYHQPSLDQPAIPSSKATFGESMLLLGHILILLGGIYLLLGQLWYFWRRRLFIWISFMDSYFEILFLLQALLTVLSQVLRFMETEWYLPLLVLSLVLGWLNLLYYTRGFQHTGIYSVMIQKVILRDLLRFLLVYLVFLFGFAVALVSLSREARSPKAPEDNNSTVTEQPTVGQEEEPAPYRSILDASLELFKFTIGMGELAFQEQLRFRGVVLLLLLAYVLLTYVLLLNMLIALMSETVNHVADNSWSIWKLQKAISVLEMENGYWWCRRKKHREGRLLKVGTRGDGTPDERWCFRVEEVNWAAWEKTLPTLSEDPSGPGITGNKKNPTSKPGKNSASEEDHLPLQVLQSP

Salmonella typhimurium = assay: Mutagenic activity in Salmonella Typhimurium by Ames test; format: toxicity, organism-based; settings: salmonella enterica subsp. enterica serovar typhimurium
Canis familiaris = assay: Cardiotoxicity in anesthetized dog assessed as effect on hemodynamics at 57 times Cmax concentration; settings: in vivo
[14] = target: Transient receptor potential cation channel subfamily M member 8 (Homo sapiens, UniProt Q7Z2W7); assay: Antagonist activity at human TRPM8 receptor; format: functional
Sequence of Transient receptor potential cation channel subfamily M member 8 (Q7Z2W7 whole entry): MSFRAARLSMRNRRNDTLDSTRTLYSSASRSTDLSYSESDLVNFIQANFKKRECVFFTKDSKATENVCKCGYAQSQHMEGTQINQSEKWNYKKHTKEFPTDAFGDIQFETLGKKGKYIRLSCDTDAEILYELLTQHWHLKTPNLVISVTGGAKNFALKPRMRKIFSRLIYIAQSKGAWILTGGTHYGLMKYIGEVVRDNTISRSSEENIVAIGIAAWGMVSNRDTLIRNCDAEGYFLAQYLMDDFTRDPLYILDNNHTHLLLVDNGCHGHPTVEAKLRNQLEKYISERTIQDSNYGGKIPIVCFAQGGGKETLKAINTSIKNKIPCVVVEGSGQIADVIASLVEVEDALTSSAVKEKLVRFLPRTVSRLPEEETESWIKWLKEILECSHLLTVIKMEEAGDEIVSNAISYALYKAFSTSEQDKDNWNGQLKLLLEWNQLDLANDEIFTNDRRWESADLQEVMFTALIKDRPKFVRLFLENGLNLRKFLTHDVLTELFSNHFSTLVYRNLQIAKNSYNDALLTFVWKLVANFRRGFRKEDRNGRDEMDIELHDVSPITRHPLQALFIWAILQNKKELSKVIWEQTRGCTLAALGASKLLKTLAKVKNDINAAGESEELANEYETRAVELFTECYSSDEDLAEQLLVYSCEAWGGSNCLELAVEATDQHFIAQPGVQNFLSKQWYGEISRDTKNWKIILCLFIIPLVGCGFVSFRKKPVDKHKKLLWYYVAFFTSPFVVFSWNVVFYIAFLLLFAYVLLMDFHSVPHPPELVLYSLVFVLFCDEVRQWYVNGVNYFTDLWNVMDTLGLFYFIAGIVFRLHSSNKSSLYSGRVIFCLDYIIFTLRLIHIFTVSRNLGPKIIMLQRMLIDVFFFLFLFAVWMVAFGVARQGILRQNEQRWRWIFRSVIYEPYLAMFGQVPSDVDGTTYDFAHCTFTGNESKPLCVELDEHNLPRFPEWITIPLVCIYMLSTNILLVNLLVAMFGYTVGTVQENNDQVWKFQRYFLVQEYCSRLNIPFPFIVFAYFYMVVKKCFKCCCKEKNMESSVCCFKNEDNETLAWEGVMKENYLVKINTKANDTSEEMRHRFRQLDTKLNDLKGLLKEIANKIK

[15] = Inhibition of human cytochrom P450; format: ADME

Sequence of Transient receptor potential cation channel subfamily V member 1 (Q8NER1 whole entry): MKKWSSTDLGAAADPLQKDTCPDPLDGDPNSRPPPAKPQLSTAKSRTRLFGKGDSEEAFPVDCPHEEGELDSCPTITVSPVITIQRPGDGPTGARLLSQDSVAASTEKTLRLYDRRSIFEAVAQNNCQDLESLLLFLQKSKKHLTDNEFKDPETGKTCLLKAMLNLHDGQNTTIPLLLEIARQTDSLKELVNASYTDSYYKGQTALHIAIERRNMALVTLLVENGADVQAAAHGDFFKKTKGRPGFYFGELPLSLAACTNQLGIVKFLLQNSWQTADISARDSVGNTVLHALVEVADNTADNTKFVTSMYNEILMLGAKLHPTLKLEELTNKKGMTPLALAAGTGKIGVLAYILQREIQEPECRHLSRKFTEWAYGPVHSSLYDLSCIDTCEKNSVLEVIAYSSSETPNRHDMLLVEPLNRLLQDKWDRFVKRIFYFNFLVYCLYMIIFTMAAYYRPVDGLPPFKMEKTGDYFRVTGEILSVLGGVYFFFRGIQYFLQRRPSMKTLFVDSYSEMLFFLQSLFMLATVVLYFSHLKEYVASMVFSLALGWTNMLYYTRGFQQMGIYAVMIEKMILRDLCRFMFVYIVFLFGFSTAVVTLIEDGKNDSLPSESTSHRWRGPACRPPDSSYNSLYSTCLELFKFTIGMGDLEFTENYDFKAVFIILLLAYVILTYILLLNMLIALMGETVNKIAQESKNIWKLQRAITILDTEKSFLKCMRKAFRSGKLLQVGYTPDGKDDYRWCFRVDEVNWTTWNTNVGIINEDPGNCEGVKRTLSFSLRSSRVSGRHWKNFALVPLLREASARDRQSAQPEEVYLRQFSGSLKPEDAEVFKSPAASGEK

IC50 [1]: 374 nM
SMILES: O=C1CCc2cccc(Nc3ncc(-c4ccc(C(F)(F)F)cc4)o3)c2C1

Kp [2]: 0.21
IC50 [1]: 1.3 nM
SMILES: OC1CCc2cccc(Nc3nc(-c4ccc(F)cc4)c(-c4ccc(C(F)(F)F)cc4)o3)c2C1 (stereo unspecified)

IC50 [1]: 150 nM
SMILES: COC1CCc2cccc(Nc3ncc(-c4ccc(C(F)(F)F)cc4)o3)c2C1 (stereo unspecified)

IC50 [1]: 157 nM
SMILES: Cc1cccc(-c2cnc(Nc3cccc4c3CC(O)CC4)o2)c1 (stereo unspecified)

IC50 [1]: 101 nM
SMILES: FC(F)(F)c1ccc(-c2cnc(Nc3cccc4[nH]ncc34)o2)cc1

Kp [2]: 0.13
IC50 [1]: 2 nM
SMILES: N#Cc1ccc(-c2nc(Nc3cccc4c3CC(O)CC4)oc2-c2ccc(C(F)(F)F)cc2)cc1 (stereo unspecified)

IC50 [1]: 26 nM
SMILES: CC(C)(C)c1ccc(-c2cnc(Nc3cccc4c3CC(O)CC4)o2)cc1 (stereo unspecified)

Kp [2]: 3
clearance [3]: 40 mL/min/kg
Vd [4]: 10 L/kg
Cmax [5]: 96 ng/mL
bioavailability [6]: 33%
half-life [7]: 2.8 h
SMILES: Cc1nc(Nc2cccc3c2CC(O)CC3)oc1-c1ccc(C(F)(F)F)cc1 (stereo unspecified)

IC50 [1]: 187 nM
SMILES: OC1CCc2cccc(Nc3ncc(-c4ccccc4)o3)c2C1 (stereo unspecified)

IC50 [1]: 229 nM
SMILES: FC(F)(F)c1ccc(-c2cnc(Nc3cccc4cnccc34)o2)cc1

IC50 [1]: 15 nM
SMILES: OC1CCc2cccc(Nc3ncc(-c4ccc(Cl)cc4)o3)c2C1 (stereo unspecified)

IC50 [1]: 101 nM
SMILES: OC1CCc2cccc(Nc3ncc(-c4ccc(N5CCCC5)cc4)o3)c2C1 (stereo unspecified)

IC50 [1]: 1820 nM
SMILES: OC1CCc2cccc(Nc3ncc(Cc4ccccc4)o3)c2C1 (stereo unspecified)

IC50 [1]: 9 nM
SMILES: OC1CCc2cccc(Nc3nc(Br)c(-c4ccc(C(F)(F)F)cc4)o3)c2C1 (stereo unspecified)

Kp [2]: 3
clearance [3]: 73.3 mL/min/kg
Vd [4]: 12 L/kg
Cmax [5]: 20 ng/mL
bioavailability [6]: 7%
half-life [7]: 1.9 h
SMILES: Cc1nc(Nc2cccc3c2C[C@@H](O)CC3)oc1-c1ccc(C(F)(F)F)cc1

IC50 [1]: 5 nM
SMILES: Oc1ccc2cccc(Nc3ncc(-c4ccc(C(F)(F)F)cc4)o3)c2c1

IC50 [1]: 81 nM
SMILES: COc1ccc(-c2cnc(Nc3cccc4c3CC(O)CC4)o2)cc1 (stereo unspecified)

IC50 [1]: 114 nM
SMILES: CC(C)c1nc(Nc2cccc3c2CC(O)CC3)oc1-c1ccc(C(F)(F)F)cc1 (stereo unspecified)

IC50 [1]: 327 nM
SMILES: NC1CCc2cccc(Nc3ncc(-c4ccc(C(F)(F)F)cc4)o3)c2C1 (stereo unspecified)

IC50 [1]: 840 nM
SMILES: CC1(O)CCc2cccc(Nc3ncc(-c4ccc(C(F)(F)F)cc4)o3)c2C1 (stereo unspecified)

IC50 [1]: 62 nM
SMILES: Cc1ccc(-c2cnc(Nc3cccc4c3CC(O)CC4)o2)cc1 (stereo unspecified)

IC50 [1]: 864 nM
SMILES: OC1CCc2cccc(Nc3nc(-c4ccccc4)co3)c2C1 (stereo unspecified)

IC50 [1]: 416 nM
SMILES: Cc1ccccc1-c1cnc(Nc2cccc3c2CC(O)CC3)o1 (stereo unspecified)

clearance [3]: 85 mL/min/kg
Vd [4]: 5.4 L/kg
Cmax [5]: 23 ng/mL
bioavailability [6]: 5%
half-life [7]: 0.7 h
IC50 [1]: 8.3 nM
SMILES: OC1CCc2cccc(Nc3ncc(-c4ccc(C(F)(F)F)cc4)o3)c2C1 (stereo unspecified)

IC50 [1]: 120 nM
SMILES: OC1CCc2c(cccc2Nc2ncc(-c3ccc(C(F)(F)F)cc3)o2)C1 (stereo unspecified)

IC50 [9]: > 100000 nM
Kp [2]: 3
IC50 [11]: > 100000 nM
clearance [3]: 20 mL/min/kg
IC50 [13]: 37000 nM
Vd [4]: 6.8 L/kg
Cmax [5]: 130 ng/mL
IC50 [14]: 44000 nM
bioavailability [6]: 52%
inhibition (INH) [15]: Not Active
half-life [7]: 3.8 h
SMILES: Cc1nc(Nc2cccc3c2C[C@H](O)CC3)oc1-c1ccc(C(F)(F)F)cc1
ED50 (Rattus norvegicus [8]): 14 µmol/kg
inhibition (INH) [10]: Not Active
Activity (Rattus norvegicus [12]): 52%
Activity (Salmonella typhimurium): Non-toxic
Activity (Canis familiaris): Non-toxic

IC50 [1]: 277 nM
SMILES: CN(c1ncc(-c2ccc(C(F)(F)F)cc2)o1)c1cccc2c1CC(O)CC2 (stereo unspecified)

Kp [2]: 3.7
IC50 [1]: 2.1 nM
SMILES: CCc1nc(Nc2cccc3c2CC(O)CC3)oc1-c1ccc(C(F)(F)F)cc1 (stereo unspecified)

Source: ChEMBL document CHEMBL1177639, “Synthesis and biological evaluation of 5-substituted and 4,5-disubstituted-2-arylamino oxazole TRPV1 antagonists” (Bioorg Med Chem, 2010)
